According to ChEMBL document CHEMBL1122182, “Structure-activity studies on the C-terminal amide of substance P” (1982):
Where a SMILES comes first, the peptide text is derived from it. [ ]: non-standard residue; d: D form. The star is where a group is joined. Nle = CCCC[C@H](N)C(=O)O; NEt2 = CCN(CC)*; X1 = CN(C)N*; NHNH2 = NN*

What was measured:
Type in all cases: functional
Cavia porcellus [1] = organism: Cavia porcellus; test: In vitro intrinsic activity was measured in guinea pig ileum
Outline: (§1)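 Contraction of isolated guinea pig ileum. Peptide solutions were prepared and used the same day, then discarded. Responses were expressed as pD2, intrinsic activity (αE) and relative affinity.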

Rattus norvegicus = test: In vivo relative blood pressure potency was measured in rat
Cavia porcellus [2] = organism: Cavia porcellus; test: In vitro (pD2) the negative log of the dose which causes half-maximal contraction was measured in guinea pig ileum; outline: as §1
Cavia porcellus [3] = organism: Cavia porcellus; test: In vitro relative affinity was measured in guinea pig ileum; outline: as §1

| SMILES | Activity (Cavia porcellus [1]) | RBP (Rattus norvegicus) [%] | pD2 (Cavia porcellus [2]) | RA (Cavia porcellus [3]) [%] |
| --- | --- | --- | --- | --- |
| CNC(=O)[C@H](CCSC)NC(=O)[C@H](CC(C)C)NC(=O)CNC(=O)[C@H](Cc1ccccc1)NC(=O)[C@H](Cc1ccccc1)NC(=O)[C@H](CCC(N)=O)NC(=O)[C@@H](N)CCC(N)=O (H-QQFFGLM-NHMe) | 0.85 | 5 | 6.77 | 1 |
| CCCC[C@H](NC(=O)[C@H](CC(C)C)NC(=O)CNC(=O)[C@H](Cc1ccccc1)NC(=O)[C@H](Cc1ccccc1)NC(=O)[C@H](CCC(N)=O)NC(=O)[C@@H](N)CCC(N)=O)C(=O)OC (H-QQFFGL[Nle]-OMe) | 1 | 1.5 | 6.47 | 3.5 |
| COC(=O)[C@H](CCSC)NC(=O)[C@H](CC(C)C)NC(=O)CNC(=O)[C@H](Cc1ccccc1)NC(=O)[C@H](Cc1ccccc1)NC(=O)[C@H](CCC(N)=O)NC(=O)[C@@H](N)CCC(N)=O (H-QQFFGLM-OMe) | 1 | 1 | 7.3 | 3.37 |
| CCCC[C@H](NC(=O)[C@H](CC(C)C)NC(=O)CNC(=O)[C@H](Cc1ccccc1)NC(=O)[C@H](Cc1ccccc1)NC(=O)[C@H](CCC(N)=O)NC(=O)[C@@H](N)CCC(N)=O)C(=O)O (H-QQFFGL[Nle]-OH) | 1 | 1.5 | 6.34 | 2.6 |
| CCCC[C@H](NC(=O)[C@H](CC(C)C)NC(=O)CNC(=O)[C@H](Cc1ccccc1)NC(=O)[C@H](Cc1ccccc1)NC(=O)[C@H](CCC(N)=O)NC(=O)[C@@H](N)CCC(N)=O)C(N)=O (H-QQFFGL[Nle]-NH2) | 1 | – | 7.93 | – |
| CSCC[C@H](NC(=O)[C@H](CC(C)C)NC(=O)CNC(=O)[C@H](Cc1ccccc1)NC(=O)[C@H](Cc1ccccc1)NC(=O)[C@H](CCC(N)=O)NC(=O)[C@@H](N)CCC(N)=O)C(=O)NN(C)C (H-QQFFGLM-X1) | – | <0.05 | 6.6 | 0.53 |
| CCCC[C@H](NC(=O)[C@H](CC(C)C)NC(=O)CNC(=O)[C@H](Cc1ccccc1)NC(=O)[C@H](Cc1ccccc1)NC(=O)[C@H](CCC(N)=O)NC(=O)[C@@H](N)CCC(N)=O)C(=O)N(CC)CC (H-QQFFGL[Nle]-NEt2) | 1 | 0.2 | 6.03 | 1.3 |
| CCCC[C@H](NC(=O)[C@H](CC(C)C)NC(=O)CNC(=O)[C@H](Cc1ccccc1)NC(=O)[C@H](Cc1ccccc1)NC(=O)[C@H](CCC(N)=O)NC(=O)[C@@H](N)CCC(N)=O)C(=O)NN (H-QQFFGL[Nle]-NHNH2) | 1 | 5.2 | 6.63 | 5 |
| CSCC[C@H](NC(=O)[C@H](CC(C)C)NC(=O)CNC(=O)[C@H](Cc1ccccc1)NC(=O)[C@H](Cc1ccccc1)NC(=O)[C@H](CCC(N)=O)NC(=O)[C@@H](N)CCC(N)=O)C(N)=O (H-QQFFGLM-NH2) | 1 | 100 | 8.77 | 100 |
| CSCC[C@H](NC(=O)[C@H](CC(C)C)NC(=O)CNC(=O)[C@H](Cc1ccccc1)NC(=O)[C@H](Cc1ccccc1)NC(=O)[C@H](CCC(N)=O)NC(=O)[C@@H](N)CCC(N)=O)C(=O)N(C)C (H-QQFFGLM-NMe2) | – | 0.2 | – | <0.01 |
| CSCC[C@H](NC(=O)[C@H](CC(C)C)NC(=O)CNC(=O)[C@H](Cc1ccccc1)NC(=O)[C@H](Cc1ccccc1)NC(=O)[C@H](CCC(N)=O)NC(=O)[C@@H](N)CCC(N)=O)C(=O)NN (H-QQFFGLM-NHNH2) | 1 | 0.4 | 6.8 | 1 |
